Published values from different studies.
Each line is one published result; the experiments were not run side by side.
Target: Proto-oncogene tyrosine-protein kinase Src (SRC, Homo sapiens, UniProt P12931)

SMILES	assay	setting	quantity	result
c1ccc(C(NCCNC(c2ccccc2)c2ccccc2)c2ccccc2)cc1	enzyme activity, inhibitor	10 µM	inhibition	-24%
Cn1cc(-c2cccc(N3CCc4c(sc5c4CC(C)(C)C5)C3=O)c2CO)cc(Nc2ccncn2)c1=O	enzyme activity, inhibitor	1 µM	inhibition	39%
Nc1ncc(-c2nc(N3CCOCC3)nc(N3CCOCC3)n2)c(C(F)F)n1	binding, competition with immobilised ligand	10 µM	remaining binding	57%
Cn1cncc1[C@](O)(COc1ccc(C#N)cc1-c1ccc(OC(F)(F)F)cc1)c1ccc(C#N)cc1	cell-free assay, competition with immobilised ligand	1 µM	remaining binding	81%
CC(C)(C)c1cc(C=C(C#N)C#N)cc(Br)c1O	enzyme activity, inhibitor	0.5 µM	remaining activity	87.4%
O=C1c2c(O)cc(O)cc2OC(c2ccc(O)c(O)c2)C1O (stereo not drawn)	enzyme activity, inhibitor	80 µM	inhibition	53%
C[C@H](C(=O)N[C@H]1COc2ccccc2[C@@H]1S(C)(=O)=O)c1ccc(F)cc1	enzyme activity, inhibitor	10 µM	inhibition	-5%
O=c1[nH]c2ccccc2n1C1CCN(Cc2ccc(-c3[nH]c4cc5ncnc5cc4nc3-c3ccccc3)cc2)CC1	cell-free assay	0.5 µM	remaining signal	103%
Cn1cc(-c2cc(F)cc(N3CCn4c(cc5c4CCCC5)C3=O)c2CO)cc(Nc2ccc(N3CCN(C4COC4)CC3)cn2)c1=O	enzyme activity, inhibitor	0.1 µM	inhibition	13%
COc1ncccc1-c1cnn2ccc(N3CCN(C(=O)OC(C)C)CC3)nc12	binding, competition with immobilised ligand	1 µM	remaining binding	100%
Cc1nn(C)cc1-c1nc2c(N3CCN(Cc4ccc(Cl)cc4)CC3)c(Cl)cnc2[nH]1	binding, competition with immobilised ligand	1 µM	remaining binding	100%
C#Cc1n[nH]c2c(-c3cn(C(C)c4ccccn4)c(=O)[nH]c3=O)cc(F)cc12 (stereo not drawn)	enzyme activity, inhibitor	1 µM	inhibition	9.4%
